From ChEMBL document CHEMBL1287787, “Design and synthesis of disubstituted thiophene and thiazole based inhibitors of JNK” (Bioorg Med Chem Lett, 2010)

Columns and labels:
[1] = molecular target: Mitogen-activated protein kinase 8 (Homo sapiens, UniProt P45983); assay: Inhibition of recombinant JNK1 after 60 mins by TR-FRET assay
[2] = molecular target: Mitogen-activated protein kinase 10 (Homo sapiens, UniProt P53779); assay: Inhibition of recombinant JNK3 after 60 mins by TR-FRET assay
[3] = molecular target: Mitogen-activated protein kinase 9 (Homo sapiens, UniProt P45984); assay: Inhibition of recombinant JNK2 after 60 mins by TR-FRET assay
[4] = Metabolic stability in mouse liver microsomes assessed as compound remaining after 30 mins; type: ADME, Microsome; details: read-out: Stability
How it was run: (§1)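 Test compound incubated with mouse or human liver microsomes for 30 min. Read-out is the percent of parent compound remaining at the end of the incubation.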

[5] = Metabolic stability in human liver microsomes assessed as compound remaining after 30 mins; type: ADME, Microsome; details: read-out: Stability; how it was run: as §1
[6] = molecular target: Mitogen-activated protein kinase 1 (Homo sapiens, UniProt P28482); assay: Inhibition of recombinant Erk2 after 60 mins by TR-FRET assay
[7] = molecular target: Mitogen-activated protein kinase 14 (Homo sapiens, UniProt Q16539); assay: Inhibition of recombinant p38alpha after 60 mins by TR-FRET assay
MDR1 = assay: Permeability from apical to basolateral side of MDCK cells expressing MDR1 after 120 mins; type: ADME, cell-based, Canis lupus familiaris; details: dog, read-out: permeability
[8] = Solubility of compound in Hank's buffered salt solution; type: physicochemical
MDCK = assay: Efflux ratio of permeability from […] side in MDCK cells expressing p-gp after 120 mins; type: ADME, cell-based, Canis lupus familiaris; details: dog, 2 h

Sequence of Mitogen-activated protein kinase 9 (P45984 whole entry): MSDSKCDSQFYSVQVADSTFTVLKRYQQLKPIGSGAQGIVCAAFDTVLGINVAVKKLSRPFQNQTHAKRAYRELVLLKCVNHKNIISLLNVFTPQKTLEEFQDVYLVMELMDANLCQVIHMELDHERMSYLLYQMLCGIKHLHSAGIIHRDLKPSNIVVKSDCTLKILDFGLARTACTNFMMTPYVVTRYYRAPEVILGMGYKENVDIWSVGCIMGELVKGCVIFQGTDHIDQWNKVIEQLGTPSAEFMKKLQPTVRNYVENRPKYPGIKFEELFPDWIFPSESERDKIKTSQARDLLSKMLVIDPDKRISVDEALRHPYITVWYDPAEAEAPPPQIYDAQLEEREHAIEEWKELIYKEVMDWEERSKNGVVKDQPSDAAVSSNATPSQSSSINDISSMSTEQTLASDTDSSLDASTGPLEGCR
Sequence of Mitogen-activated protein kinase 1 (P28482 whole entry): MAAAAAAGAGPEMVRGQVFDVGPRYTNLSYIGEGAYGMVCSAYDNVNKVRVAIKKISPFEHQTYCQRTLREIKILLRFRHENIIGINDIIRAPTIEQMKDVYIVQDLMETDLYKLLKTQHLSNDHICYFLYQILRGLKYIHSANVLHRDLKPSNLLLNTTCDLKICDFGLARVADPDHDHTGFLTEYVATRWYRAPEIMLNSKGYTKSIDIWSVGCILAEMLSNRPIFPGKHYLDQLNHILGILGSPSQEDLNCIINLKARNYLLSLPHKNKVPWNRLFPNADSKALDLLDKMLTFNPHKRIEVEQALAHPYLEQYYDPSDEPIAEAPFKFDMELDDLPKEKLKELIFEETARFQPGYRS
Sequence of Mitogen-activated protein kinase 8 (P45983 whole entry): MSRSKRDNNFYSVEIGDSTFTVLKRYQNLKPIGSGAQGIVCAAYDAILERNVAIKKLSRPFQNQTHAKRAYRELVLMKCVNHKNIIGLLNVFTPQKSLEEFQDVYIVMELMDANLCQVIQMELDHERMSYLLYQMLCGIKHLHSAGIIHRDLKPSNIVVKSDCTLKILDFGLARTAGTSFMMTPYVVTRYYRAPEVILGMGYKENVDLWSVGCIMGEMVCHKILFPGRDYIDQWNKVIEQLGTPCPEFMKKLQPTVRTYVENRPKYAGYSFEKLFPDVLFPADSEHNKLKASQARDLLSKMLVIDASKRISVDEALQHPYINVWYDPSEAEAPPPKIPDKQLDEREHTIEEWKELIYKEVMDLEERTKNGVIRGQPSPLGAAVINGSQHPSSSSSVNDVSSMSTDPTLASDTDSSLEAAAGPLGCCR
Sequence of Mitogen-activated protein kinase 14 (Q16539 whole entry): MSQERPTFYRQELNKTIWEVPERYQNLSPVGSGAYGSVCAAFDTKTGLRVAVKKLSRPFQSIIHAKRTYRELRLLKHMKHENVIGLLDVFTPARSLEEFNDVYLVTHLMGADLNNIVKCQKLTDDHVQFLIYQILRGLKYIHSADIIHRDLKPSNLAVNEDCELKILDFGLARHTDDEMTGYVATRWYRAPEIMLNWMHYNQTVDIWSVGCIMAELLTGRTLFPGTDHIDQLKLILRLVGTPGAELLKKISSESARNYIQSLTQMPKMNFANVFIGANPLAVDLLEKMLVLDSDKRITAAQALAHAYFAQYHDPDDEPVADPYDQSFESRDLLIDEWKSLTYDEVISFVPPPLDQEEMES
Sequence of Mitogen-activated protein kinase 10 (P53779 whole entry): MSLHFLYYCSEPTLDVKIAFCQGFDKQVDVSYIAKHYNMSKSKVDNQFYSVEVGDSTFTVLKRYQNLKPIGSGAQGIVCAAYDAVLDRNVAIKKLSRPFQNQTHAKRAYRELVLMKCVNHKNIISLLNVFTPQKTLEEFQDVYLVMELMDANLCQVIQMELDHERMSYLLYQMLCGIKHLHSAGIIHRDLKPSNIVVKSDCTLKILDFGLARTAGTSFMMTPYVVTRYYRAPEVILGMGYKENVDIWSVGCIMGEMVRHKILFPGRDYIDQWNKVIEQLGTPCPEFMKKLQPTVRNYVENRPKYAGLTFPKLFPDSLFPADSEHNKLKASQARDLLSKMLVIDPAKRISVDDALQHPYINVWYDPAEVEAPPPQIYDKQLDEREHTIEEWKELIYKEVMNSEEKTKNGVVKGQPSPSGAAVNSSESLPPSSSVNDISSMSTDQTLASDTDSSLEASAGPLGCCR

Structure (SMILES)	IC50 [1]	IC50 [2]	IC50 [3]	remaining at 0.5 h [4]	remaining at 0.5 h [5]	IC50 [6]	IC50 [7]	Papp A→B at 2 h (MDR1)	solubility [8]	Ratio (MDCK)
COC(=O)c1sccc1NC(=O)Cc1cccc2ccccc12	0.4 µM	1.5 µM	14.6 µM	–	–	–	–	–	–	–
O=C(Cc1cccc2ccccc12)Nc1ccsc1-c1ncn[nH]1	0.53 µM	0.92 µM	3 µM	1%	11%	–	–	–	–	–
COc1ccc(CC(=O)Nc2ccsc2-c2nc(C(F)(F)F)n[nH]2)cc1	3.4 µM	5.9 µM	15 µM	8%	71%	> 50 µM	> 50 µM	–	–	–
Cc1nccnc1NC(=O)Cc1cccc2ccccc12	–	> 50 µM	> 50 µM	–	–	–	–	–	–	–
COc1ccc(CC(=O)Nc2ccsc2-c2cnccn2)cc1	1.1 µM	1.5 µM	5.7 µM	0%	0%	> 50 µM	> 50 µM	22.2 ×10⁻⁶ cm/s	–	–
COC(=O)c1sccc1NC(=O)Cc1cccs1	–	–	21.4 µM	–	–	–	–	–	–	–
Cn1ccc(-c2sccc2NC(=O)Cc2cccc3ccccc23)n1	24.1 µM	42.5 µM	> 50 µM	0%	0%	–	–	–	–	–
COc1ccc(CC(=O)Nc2ccsc2-c2nc(N)n[nH]2)cc1	–	–	8.7 µM	44%	87%	> 50 µM	> 50 µM	24.3 ×10⁻⁶ cm/s	–	–
O=C(Cc1cccc2ncccc12)Nc1ccsc1-c1nnc[nH]1	0.27 µM	0.56 µM	0.71 µM	23%	67%	> 50 µM	–	6 ×10⁻⁶ cm/s	> 100 µM	4.2
O=C(Cc1cccc2ccccc12)Nc1ccsc1-c1nnco1	3.2 µM	5.3 µM	27.1 µM	1%	7%	–	–	–	–	–
NC(=O)c1sccc1NC(=O)Cc1ccccc1	2.6 µM	4.4 µM	> 50 µM	–	–	–	–	–	–	–
COC(=O)c1sccc1NC(=O)Cc1ccc(C(F)(F)F)cc1	2 µM	6.9 µM	> 50 µM	–	–	–	–	–	–	–
COC(=O)c1sccc1NC(=O)Cc1ccc(-c2ccncc2)cc1	0.46 µM	0.69 µM	> 50 µM	–	–	–	–	–	–	–
CC(=O)c1sccc1NC(=O)Cc1ccccc1	6.3 µM	17 µM	> 50 µM	–	–	–	–	–	–	–
COC(=O)c1sccc1NC(=O)Cc1ccc2ccccc2c1	0.6 µM	3.9 µM	> 50 µM	–	–	–	–	–	–	–
COC(=O)c1cscc1NC(=O)Cc1cccc2ccccc12	0.89 µM	0.9 µM	9.9 µM	–	–	–	–	–	–	–
COC(=O)c1scnc1NC(=O)Cc1cccc2ccccc12	> 50 µM	> 50 µM	> 50 µM	–	–	–	–	–	–	–
COC(=O)c1ncsc1NC(=O)Cc1cccc2cnccc12	1.7 µM	1.6 µM	5.3 µM	11%	41%	> 50 µM	> 50 µM	–	–	0.8
COc1ccc(CC(=O)Nc2ccsc2-c2ncco2)cc1	–	–	11.9 µM	9%	14%	–	–	–	–	–
COC(=O)c1nonc1NC(=O)Cc1cccc2ccccc12	> 50 µM	> 50 µM	> 50 µM	–	–	–	–	–	–	–
Cc1ccncc1NC(=O)Cc1cccc2ccccc12	> 50 µM	> 50 µM	> 50 µM	–	–	–	–	–	–	–
COC(=O)c1sccc1NC(=O)Cc1ccccc1	0.7 µM	2.7 µM	22.8 µM	–	–	–	–	–	–	–
COC(=O)c1cccnc1NC(=O)Cc1cccc2ccccc12	> 50 µM	> 50 µM	> 50 µM	–	–	–	–	–	–	–
O=C(Cc1cccc2cnccc12)Nc1ccsc1-c1cscn1	0.14 µM	0.16 µM	0.94 µM	1%	4%	> 50 µM	> 50 µM	26.1 ×10⁻⁶ cm/s	90 µM	1.1
COC(=O)c1sccc1NC(=O)Cc1ccc(-n2ccnc2)cc1	1 µM	1.6 µM	> 50 µM	–	–	–	–	–	–	–
COc1ccc(CC(=O)Nc2ccsc2-n2nccn2)cc1	0.83 µM	1.5 µM	5 µM	1%	0%	–	–	15 ×10⁻⁶ cm/s	–	–
CCOC(=O)c1c(C)nsc1NC(=O)Cc1cccc2ccccc12	> 50 µM	> 50 µM	> 50 µM	–	–	–	–	–	–	–
